Results as given in paper PMC10764271 (Saudi Pharmaceutical Journal : SPJ, 2023).
Like-named read-outs stand apart in the source and are kept apart here.

Experiments:
Assay type in all cases: cell-based, human
MCF-10A = experiment: MTT cytotoxicity assay, normal breast cell line MCF-10A; settings: read-out: IC50 Values MCF-10A, 48 h
Outline: (§1)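 Cells grown in DMEM with 10 % FBS and 1 % antibiotics (100 U/ml penicillin), seeded at 1.0 × 10^4 cells/well and left 24 h at 37 °C, 5 % CO2. Medium replaced; test compound at 5, 10, 25 and 50 μM for 48 h. MTT (5 mg/mL solution) added for 4 h; formazan dissolved in DMSO; A570 read. Triplicates. % viability versus untreated cells; IC50 from dose–response analysis.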

MCF-7 = experiment: MTT cytotoxicity assay, MCF-7
Outline: as §1

MDA-MB-231 = experiment: MTT cytotoxicity assay, MDA-MB-231
Outline: as §1

[1] = Homo sapiens, MCF7, 48 h, read-out: IC50 Values MCF-7, MTT, 48 h, ±SD
[2] = Homo sapiens, MDA-MB-231, 48 h, read-out: IC50 Values MDA-MB-231, MTT, 48 h, ±SD

SMILES	IC50 (MCF-10A; MTT, normal breast cell line, ±SD)	IC50 (MCF-7; read-out: IC50 Values MCF-7, MTT, 48 h, ±SD)	IC50 (MDA-MB-231; read-out: IC50 Values MDA-MB-231, MTT, 48 h, ±SD)	IC50 (MCF-10A; Homo sapiens, MCF-10A)	IC50 (MCF-7; [1])	IC50 (MDA-MB-231; [2])
N.N.[Cl][Pt][Cl] [Cisplatin, reference compound]	64.6 ± 0.5 µM	24.1 ± 0.8 µM	27 ± 0.8 µM			
Oc1ccccc1C=Nc1cccnc1NCc1ccccc1 [H2L^1, 2-((2-(benzylamino)pyridin-3-ylimino)methyl)phenol]				> 100 µM	70.9 ± 0.4 µM	75 ± 0.2 µM
Oc1ccc(Br)cc1C=Nc1cccnc1NCc1ccccc1 [H2L^2, 2-((2-(benzylamino)pyridin-3-ylimino)methyl)-4-bromophenol]				> 100 µM	81.6 ± 0.6 µM	81.6 ± 0.6 µM
Oc1ccc2ccccc2c1C=Nc1cccnc1NCc1ccccc1 [H2L^3, 1-((2-(benzylamino)pyridin-3-ylimino)methyl)naphthalen-2-ol]				> 100 µM	112.4 ± 0.6 µM	87.01 ± 0.3 µM
CCN(CC)c1ccc(C=Nc2cccnc2NCc2ccccc2)c(O)c1 [H2L^4, 2-((2-(benzylamino)pyridin-3-ylimino)methyl) −5-(diethylamino)phenol]				> 100 µM	104.6 ± 0.2 µM	81.1 ± 0.2 µM
Oc1ccc(Br)cc1C=Nc1cccnc1NC1CCCCC1 [H2L^5, 4-bromo-2-((2-(cyclohexylamino)pyridin-3-ylimino)methyl)phenol]				> 100 µM	88.81 ± 0.81 µM	82.2 ± 0.6 µM
CCN(CC)c1ccc(C=Nc2cccnc2NC2CCCCC2)c(O)c1 [H2L^6, 2-((2-(cyclohexylamino)pyridin-3-ylimino)methyl)-5-(diethylamino)phenol]				> 100 µM	99.6 ± 0.41 µM	96 ± 0.4 µM
Cc1ccccc1Nc1ncccc1N=Cc1cc(Br)ccc1O [H2L^7, 2-((2-(o-toluidino)pyridin-3-ylimino)methyl)-4-bromophenol]				> 100 µM	88.3 ± 0.51 µM	85.1 ± 0.4 µM
CCN(CC)c1ccc(C=Nc2cccnc2Nc2ccccc2C)c(O)c1 [H2L^8, 2-((2-(o-toluidino)pyridin-3-ylimino)methyl)-5-(diethylamino)phenol]				> 100 µM	88.3 ± 0.3 µM	83.6 ± 0.3 µM
O=[N+]([O-])c1cccnc1NCc1ccccc1 [compound 1, N-benzyl-3-nitropyridin-2-amine]				> 100 µM	122 ± 0.8 µM	110 ± 0.4 µM
O=[N+]([O-])c1cccnc1NC1CCCCC1 [compound 2, N-cyclohexyl-3-nitropyridin-2-amine]				> 100 µM	118 ± 0.3 µM	110.2 ± 0.3 µM
Cc1ccccc1Nc1ncccc1[N+](=O)[O-] [compound 3, 3-nitro-N-o-tolylpyridin-2-amine]				> 100 µM	120 ± 0.3 µM	112 ± 0.41 µM
Nc1cccnc1NCc1ccccc1 [compound 4, N^2-benzylpyridine-2,3-diamine]				> 100 µM	109 ± 0.6 µM	108 ± 0.2 µM
Nc1cccnc1NC1CCCCC1 [compound 5, N^2-cyclohexylpyridine-2,3-diamine]				> 100 µM	112 ± 0.41 µM	109 ± 0.8 µM
Cc1ccccc1Nc1ncccc1N [compound 6, N^2-o-tolylpyridine-2,3-diamine]				> 100 µM	112 ± 0.2 µM	108 ± 0.2 µM
